Screening data deposited in PubChem by The Scripps Research Institute Molecular Screening Center.
A selection: hits, their analogues and other compounds. The true share with any hit is near 3.1%.
GPR7 antagonist: blocks human GPR7 receptor signaling | GPR7-expressing cells, fluorescence antagonist assay | inhibition, % at 4.4 µM | actives 1.1% (n = 290,000); in the data active = inhibition above about 16%, passing the limit was not always enough;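 note: cells stimulated with the agonist NPW; 0% = agonist with vehicle and 100% = vehicle without agonist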
Target sequence (P48145 whole entry, looked up): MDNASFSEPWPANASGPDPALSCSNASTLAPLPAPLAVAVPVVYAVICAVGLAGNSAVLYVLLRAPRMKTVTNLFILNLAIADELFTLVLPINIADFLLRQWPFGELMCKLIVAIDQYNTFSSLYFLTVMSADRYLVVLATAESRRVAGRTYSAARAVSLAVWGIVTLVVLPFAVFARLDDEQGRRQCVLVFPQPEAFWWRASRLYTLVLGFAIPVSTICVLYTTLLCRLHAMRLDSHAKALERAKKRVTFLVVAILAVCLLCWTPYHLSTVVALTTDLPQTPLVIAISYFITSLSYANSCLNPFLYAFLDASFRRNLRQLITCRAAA
OX1R antag-1: blocks the human orexin 1 receptor; O43613; OX1R-expressing cells, FRET antagonist read-out; inhibition, % at 6.6 µM; actives 1.8% (n = 330,000); in the data active = inhibition mostly above about 38%, no sharp cut-off; inactive = mostly below about 40%;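 note: 0% = agonist challenge alone and 100% = reference antagonist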
GalR3 antag: human GalR3 antagonism. actives 0.44% (n = 360,000). inhibition, % at 3 µM. HEK293 GalR3-CNG cAMP membrane potential fluorescence; galR3 body fused to GalR1 C-terminus. O60755;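 active = inhibition above the screen-wide average plus 3 SD, cut at about 13% in these data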;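 note: forskolin and galanin both at EC90 stimulate the cells; cAMP rise reported by CNG channel membrane potential dye signal; 0% = forskolin plus galanin with DMSO and 100% = forskolin alone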
Target sequence (O60755 1-299 limits assumed): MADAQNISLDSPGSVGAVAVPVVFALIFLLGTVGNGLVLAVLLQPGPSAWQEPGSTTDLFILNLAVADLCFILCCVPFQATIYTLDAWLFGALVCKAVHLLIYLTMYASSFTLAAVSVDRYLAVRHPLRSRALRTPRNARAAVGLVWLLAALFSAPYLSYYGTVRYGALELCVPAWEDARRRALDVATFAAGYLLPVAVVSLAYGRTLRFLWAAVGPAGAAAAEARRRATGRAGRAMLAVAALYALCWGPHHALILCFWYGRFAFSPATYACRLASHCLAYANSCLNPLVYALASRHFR
CHO parental Ca: signal in parental CHO cells, OX1R antagonist counter-screen; parental CHO-K1, ATP-induced calcium, Fluo-8 fluorescence; inhibition, % at 5.6 µM; actives 0.63% (n = 330,000);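 active = inhibition above that plate's mean sample inhibition plus 3 SD, cut at about 26% in these data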;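 note: 0% = ATP-challenged DMSO wells and 100% = DMSO wells without ATP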
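Test system: parental CHO cells; detection: calcium-sensitive Fluo-8 fluorescence; evaluation: percent inhibition of calcium signal; also added: ATP as calcium-mobilizing challenge; repeats: one well per compound; control set: ATP-challenged DMSO wells low, unchallenged DMSO wells high; compound: single nominal dose of 5.6 µM per compound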
OX1R antag-2: human HCRTR1 antagonism. CHO/OX1R cells, Fluo-8 calcium fluorescence, orexin A. inhibition, % at 5 µM. O43613. actives 0.43% (n = 330,000);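 active = inhibition above its plate's threshold, mean inhibition of all tested compounds on the plate plus 3 SD, cut at about 37% in these data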;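 note: 0% = orexin A challenge wells and 100% = SB-334867-A antagonist wells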
The depositor's hits bear a star; · = no result shown.

SMILES | GPR7 antagonist | OX1R antag-1 | GalR3 antag | CHO parental Ca | OX1R antag-2
O=C1c2ccccc2/C(=C\c2ccc(O[C@@H]3CCCCO3)cc2)N1c1ccccc1 | · | · | -5 | · | ·
CC(=O)N1CCN(c2ccc(N3CCN(Cc4ccccc4)[C@H](C)C3)c(C)c2)[C@H](C)C1 | · | · | -5 | · | ·
Cc1ccc(-c2noc(CN(C(=O)C(c3ccccc3)c3ccccc3)C(C)C)n2)cc1 | -8 | 24 | -7 | 52* | 14
CCN1/C(=C/c2cc[n+](CCCS(=O)(=O)[O-])c3ccccc23)Sc2ccccc21 | -4 | 36 | -3 | 1 | -8
CCOC(=O)Cn1c(=N)n(CCOc2ccc(Br)cc2)c2ccccc21 | 19* | 1 | -6 | -11 | -10
O=C1N=C(N2CCOCC2)S/C1=C\c1cccnc1 | -15 | 37* | 0 | 7 | -4
Cc1ccc2nc(C(O)C(O)c3nc4ccc(C)cc4[nH]3)[nH]c2c1 (centres undefined) | -3 | -14 | -3 | -27 | -24
COc1ccc(C(=O)CSc2nnc(-c3cc4ccccc4cc3O)n2Cc2ccco2)cc1 | 14 | 53* | -5 | -21 | 6
Cc1ccc(OCCSc2nc3ccccc3n2CC(=O)O)cc1C | -6 | 43* | -11 | -12 | -4
CCOc1ccccc1OCC(=O)Nc1ccc(N2CCCCC2)cc1 | 17* | 15 | -7 | -13 | -5
COc1ccc(C(C#N)N2N=C(C)CC2c2ccccc2)cc1 (centres undefined) | -9 | -7 | -11 | 3 | -10
Cc1cc(C(=O)CCC(=O)Nc2cccc(F)c2)c(C)s1 | · | · | -6 | · | ·
N=c1c(C(=O)NC2CCCC2)cc2c(=O)n3ccccc3nc2n1CCCN1CCOCC1 | -2 | 45* | -9 | -1 | -14
O=C(Nc1ccc(N2CCCC(O)C2)cc1)c1snc2c(=O)[nH]cnc12 (centres undefined) | -8 | 40* | -2 | 0 | -5
Cc1cccc(N(C)C(=O)CCS(=O)(=O)c2cccc3nonc23)c1 | -11 | 52* | -2 | -16 | -16
COC(=O)C1=C(C)N(Cc2ccccc2C(F)(F)F)C(=NCc2ccc(C(F)(F)F)cc2)NC1c1ccc(C(F)(F)F)cc1 (centres undefined) | · | · | -7 | · | ·
CCN(CCCNC(=O)CCc1nc(-c2ccc(OC)cc2)no1)c1cccc(C)c1 | 1 | 55* | 0 | -7 | 29
CC(=O)c1cccc(NC(=O)C2CCCN2S(=O)(=O)c2cccc3cccnc23)c1 (centres undefined) | -10 | 67* | -1 | 3 | 14
COc1ccc(-c2sc3ccccc3c2-c2ccc(OCCN(C)C)cc2)cc1 | · | 2 | -11 | 50* | 70*
FC(F)(F)c1nc2cc3nc4ccccc4[nH]c3cc2n1 | -12 | 54* | 7 | -8 | -9
O=C(NCCCn1ccnc1)C(=O)NCC(c1ccco1)N1CCN(c2ccc(F)cc2)CC1 (centres undefined) | -2 | 11 | 13* | -22 | -12
COc1cccc(-c2nn(-c3ccc(C)cc3)cc2C(=O)N2CCc3cc(OC)c(OC)cc3C2)c1 | · | 46* | -1 | -25 | 27
CCOc1cc(C(=S)N2CCCC2)ccc1OCC(=O)Nc1c(C)cc(C)cc1C | 1 | 66* | -3 | -21 | 15
O=C1C(Cl)=C(NCCc2ccccc2)C(=O)c2ccccc21 | · | · | 5 | · | ·
O=C(Nc1ccc(C(F)(F)F)cc1)C1CCCN1S(=O)(=O)c1cccc2cccnc12 (centres undefined) | -12 | 36* | -9 | -23 | 30
SMILES | GPR7 antagonist | OX1R antag-1 | GalR3 antag | CHO parental Ca | OX1R antag-2
COCCNc1nnc(SCC(=O)NNC(=O)c2ccc([N+](=O)[O-])cc2)s1 | · | 59* | -4 | -1 | -10
O=C(NCc1ccncc1)[C@@H]1CCCN1C(=O)[C@H]1CCCN1C(=O)c1ccccc1 | · | · | -7 | · | ·
C[C@H]1C(C(=O)N(C)C2CCCCC2)=Cc2c(n(-c3ccc(F)cc3)c(=O)n2CCCOc2ccccc2)C=C1c1ccccc1 | · | · | -5 | · | ·
FC(F)(F)c1cc(Cl)c2nc(-c3ccccc3)c(Cc3cccc(Cl)c3)n2c1 | · | · | -4 | · | ·
CCc1noc(C)c1C(=O)NCCN1C(=O)S/C(=C\c2ccccc2F)C1=O | · | · | -6 | · | ·
COC(=O)c1ccccc1NC(=O)c1sc(N)nc1C | 1 | 21 | 3 | -4 | -28
O=C(Nc1cccc(Cl)c1Cl)c1snnc1-c1ccccc1 | -4 | 33 | -2 | -31 | -23
Cc1cc(-c2ccc(C)c(S(=O)(=O)NCc3ccc(Br)cc3)c2)on1 | -9 | 23 | -3 | -2 | 6
O=[N+]([O-])c1ccc2nonc2c1Nc1cccc(F)c1 | 3 | 25 | -5 | -6 | -8
Cc1cccc(S(=O)(=O)c2c(N)n(Cc3ccco3)c3nc4ccccc4nc23)c1 | -10 | 16 | -8 | 0 | -7
Nc1[nH]c(C(=O)c2ccc(Br)cc2)c(-c2ccc(Cl)cc2)c1C(=O)NCCc1c[nH]c2ccccc12 | · | · | -5 | · | ·
COC(=O)c1cccc(NC(=O)COc2cccc([N+](=O)[O-])c2)c1 | -7 | 16 | -5 | -12 | -10
O=C(N[C@H](Cc1ccccc1)C(=O)N1CCN(c2ncccn2)CC1)[C@H]1O[C@@H](n2ccc(=O)[nH]c2=O)[C@H](O)[C@@H]1O | · | · | -8 | · | ·
Cc1csc(=O)n1CC(=O)OCc1nnc(-c2ccc([N+](=O)[O-])cc2)o1 | · | 37* | -3 | -2 | 1
Cc1ccc(CN2CC=CCS2(=O)=O)cc1 | · | · | 3 | · | ·
Cc1cc2c(cc1C)-n1nnnc1C(N1CCN(CC(=O)NC(C)C)CC1)C(=O)N2 (centres undefined) | · | · | -7 | · | ·
CCOC(=O)c1sc(N2C(=O)C(O)=C(C(=O)c3ccc(C)o3)C2c2cccc([N+](=O)[O-])c2)nc1C (centres undefined) | -8 | 27 | 3 | -19 | -39
O=C(CN1CCOCC1)NNC(=O)c1ccc([N+](=O)[O-])cc1 | -20 | 43* | -7 | -1 | -3
COc1cc(/C=C/C(=O)OCC(=O)N2c3ccccc3NC(=O)C2(C)C)cc(OC)c1OC | · | 39* | 0 | -8 | 12
O=C(c1cc(COc2cccc(C(F)(F)F)c2)on1)N1CCC(Oc2cccnc2)CC1 | 15 | 6 | -3 | 39* | 11
CN(C)c1ccc(/C=C/c2ccc3ccccc3[n+]2C)cc1 | 0 | 163* | 0 | 0 | 14
c1ccc(-n2nnnc2-c2cnc(-c3ccncc3)nc2-c2cccs2)cc1 | -14 | 46* | 1 | -11 | 21
CCN=C1NC(CCc2ccccc2)C(C(=O)OC)=C(C)N1Cc1ccccc1C(F)(F)F (centres undefined) | · | · | -7 | · | ·
CC(C)c1ccc(CC(=O)N2CCC2(C)C(=O)NCC(C)(C)C)cc1 (centres undefined) | · | · | -7 | · | ·
NC1=NC[C@H](Cc2ccccc2)N1CCCCC1CCCCC1 | · | -12 | -1 | 74* | 75*
COCCCNc1c2c3c(cccc3[nH]c1=O)C(=O)c1ccccc1-2 | -8 | 56* | -3 | 89* | 95*
